In the library only some 3.4% were active in any assay of this set; here they are far more common.
VIM-2 inh – blocks Pseudomonas aeruginosa VIM-2 metallo-beta-lactamase; AID 1527; hit rate 0.89% among 290,000; purified VIM-2, nitrocefin hydrolysis, epi-absorbance fluorescence; inhibition, % at 5.6 µM;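 active = inhibition above the mean of all tested compounds plus 3 SD, cutoff set per screening run, cut at about 7.5% in these data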;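 note: red hydrolysis product quenches plate fluorescence so inhibitors raise well fluorescence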
MEKK2 mut-MEK5 – signal of MEK5 binding to mutant human MEKK2 PB1 domain; bead flow cytometry, Alexa488-MEK5 binding to MEKK2 mutant; percent response, % at 10 µM; hit rate 0.35% among 290,000; in the data active = percent response above about 24%, passing the limit was not always enough
IMP-1 inh-1 – blocks Pseudomonas aeruginosa IMP-1 metallo-beta-lactamase; purified IMP-1, nitrocefin hydrolysis, epi-absorbance fluorescence; inhibition, % at 5.6 µM; hit rate 0.45% among 290,000;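 active = inhibition above the mean plus 3 SD of all compounds in the same screening run, cut at about 4.5% in these data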
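assay system = purified recombinant IMP-1 metallo-beta-lactamase enzyme | schedule = 15 min preincubation plus 25 min reaction at 25 °C | signal = Epi-absorbance fluorescence, 480 nm excitation, 530 nm emission | read-out basis = percent inhibition from optical density relative to buffer-blank wells | controls = IMP-1 with DMSO as 0%, enzyme-free DMSO as 100%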
MEKK2 WT-MEK5 – raises or lowers MEK5 binding to wildtype human MEKK2 PB1 domain. bead flow cytometry, Alexa488-MEK5 binding to MEKK2 WT; actives lie on both sides. hit rate 1.1% among 290,000. Q9Y2U5. binding response (% of control), % at 10 µM; in the data active = binding response below about 67% or above about 130%
MEKK3 PB1 HTS – modulators (inhibitors or enhancers) of MEK5 binding to human MEKK3 PB1 domain. bead-based flow cytometry, Alexa488-MEK5 binding to MEKK3; actives lie on both sides; 0 = blocked by unlabeled MEK5, 100 = vehicle. AID 1529. binding response (% of control), % at 10 µM. hit rate 1.4% among 290,000;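 active = binding response more than 3 SD above or below the average of its plate-row segment, actives on both sides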;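 note: Alexa488 bead fluorescence after subtracting the streptavidin-only scavenger bead signal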
IMP-1 inh-2 – blocks IMP-1 metallo-beta-lactamase in VIM-2 selectivity screen; shares compounds with VIM-2 inh; 1,300 tested, under 10 active; inhibition, % at 5.6 µM; purified IMP-1, nitrocefin hydrolysis, epi-absorbance fluorescence; call rule not given here
VIM-2 FRET ctr – inhibits VIM-2 in FRET assay to exclude epi-absorbance artifacts. shares compounds with VIM-2 inh. purified VIM-2, CCF2 FRET substrate hydrolysis. inhibition, % at 5.6 µM. hit rate 23% among 1,300. AID 1857;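 active = inhibition above the mean of all tested compounds plus 3 SD, cut at about 19% in these data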
TEM-1 counter – blocks E. coli TEM-1 beta-lactamase in VIM-2 selectivity screen; shares compounds with VIM-2 inh; Purified TEM-1, nitrocefin hydrolysis, epi-absorbance fluorescence; inhibition, % at 5.6 µM; hit rate 3% among 1,300; AID 1866;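 active = inhibition above that campaign's mean inhibition plus 3 SD, cut at about 0.46% in these data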
Target sequence (P62593 whole entry, looked up): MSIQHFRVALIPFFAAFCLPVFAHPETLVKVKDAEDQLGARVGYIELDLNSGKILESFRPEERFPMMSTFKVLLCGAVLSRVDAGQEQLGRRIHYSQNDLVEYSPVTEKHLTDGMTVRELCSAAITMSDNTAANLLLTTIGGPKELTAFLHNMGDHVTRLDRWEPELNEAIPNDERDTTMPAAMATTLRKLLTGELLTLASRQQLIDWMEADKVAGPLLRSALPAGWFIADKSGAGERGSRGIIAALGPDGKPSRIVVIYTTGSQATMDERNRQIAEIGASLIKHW
VIM-2 confirm 2 – confirmation of P. aeruginosa VIM-2 metallo-beta-lactamase inhibitors; purified VIM-2, nitrocefin hydrolysis, epi-absorbance; inhibition, % at 5.6 µM; hit rate 96% among 1,300; AID 2187; shares compounds with VIM-2 inh;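 active = inhibition of the VIM-2 beta-lactamase enzyme above about 11% from the earlier first-round screen, limit read from the data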
Large screens that a line does not name were inactive (follow-up assays come after a bar, where shown).

O=C1C2C3C=CC(C4CC34)C2C(=O)N1/N=C/c1ccc(-c2cccc([N+](=O)[O-])c2)o1 (stereo not drawn)	none
CN(C)C(=O)Nc1ccccc1CC[N+](=O)[O-]	none
COc1ccc(-c2nnc3c4ccccc4c(C)nn23)cc1	none
Cc1ccc(-c2nn(C)c(=O)c3ccccc23)cc1S(=O)(=O)NCCN(C)C	VIM-2 inh 37 | IMP-1 inh-2 inactive | VIM-2 FRET ctr inactive | TEM-1 counter inactive | VIM-2 confirm 2 51
CCn1c2ccccc2c2nnc(SCCN3CCOCC3)nc21	none
Cc1c(OCC(=O)NCc2cccnc2)ccc2c3c(c(=O)oc12)CCCC3	VIM-2 inh 17 | IMP-1 inh-2 inactive | VIM-2 FRET ctr inactive | TEM-1 counter inactive | VIM-2 confirm 2 26
CN1CCN(c2ccc(NC(=O)N3CCc4ccccc43)cc2)CC1	VIM-2 inh 28 | IMP-1 inh-2 inactive | VIM-2 FRET ctr inactive | TEM-1 counter inactive | VIM-2 confirm 2 40
Cc1ccc(-c2nn3c(C)nnc3c3ccccc23)cc1S(=O)(=O)N1CCN(CCO)CC1	VIM-2 inh 61 | IMP-1 inh-2 inactive | VIM-2 FRET ctr inactive | TEM-1 counter inactive | VIM-2 confirm 2 73
CC(C)Oc1ccc(NC(=O)C2CCCNC2=O)cc1 (stereo not drawn)	none
CCCCn1c2ccc(C)cc2c2nnc(SCCN3CCCCC3)nc21	VIM-2 inh 22 | IMP-1 inh-2 inactive | VIM-2 FRET ctr inactive | TEM-1 counter inactive | VIM-2 confirm 2 33
Cn1c2ccccc2c2nnc(SCCN3CCOCC3)nc21	VIM-2 inh 17 | IMP-1 inh-2 inactive | VIM-2 FRET ctr inactive | TEM-1 counter inactive | VIM-2 confirm 2 23
COc1ccc(Nc2oc(-c3ccco3)nc2S(=O)(=O)c2ccc(F)cc2)cc1	none
CN1CCN(c2ccc(NC(=O)c3sc4ccccc4c3Cl)cc2)CC1	VIM-2 inh 22 | IMP-1 inh-2 inactive | VIM-2 FRET ctr inactive | TEM-1 counter inactive | VIM-2 confirm 2 51
Cc1cccc(-n2nc3c(c2NC(=O)c2ccco2)CS(=O)C3)c1C (stereo not drawn)	none
O=C(O)CC(C(=O)OC1CCCCC1)N1CCOCC1 (stereo not drawn)	none
Cc1ccc(C(=O)Nc2ccc(N3CCN(C)CC3)cc2)cc1C	VIM-2 inh 16 | IMP-1 inh-2 inactive | VIM-2 FRET ctr inactive | TEM-1 counter inactive | VIM-2 confirm 2 29
CC1=C(C(=O)OCC2CCCO2)C(c2ccc(C)o2)C2=C(CC(c3ccc(N(C)C)cc3)CC2=O)N1 (stereo not drawn)	none
Cc1cc(C)c2c(c1)c1nnc(SCCN3CCCCC3)nc1n2C	VIM-2 inh 23 | IMP-1 inh-2 inactive | VIM-2 FRET ctr inactive | TEM-1 counter inactive | VIM-2 confirm 2 33
O=C(NCc1nnc2c3ccccc3c(-c3ccccc3)nn12)c1ccccc1Cl	VIM-2 inh 17 | IMP-1 inh-2 inactive | VIM-2 FRET ctr inactive | TEM-1 counter inactive | VIM-2 confirm 2 27
O=C(C1CCN(c2ncnc3c2sc2cccc(F)c23)CC1)N1CCCC1	VIM-2 inh 13 | IMP-1 inh-2 inactive | VIM-2 FRET ctr inactive | TEM-1 counter inactive | VIM-2 confirm 2 27
CC(C)c1c(O)c2c(n(-c3ccccc3)c1=O)CCCC2	none
CCCn1c(SCC(=O)N2CCN(CC)CC2)nc2c1c(=O)n(C)c(=O)n2C	VIM-2 inh 52 | IMP-1 inh-2 inactive | VIM-2 FRET ctr inactive | TEM-1 counter inactive | VIM-2 confirm 2 61
O=C(NCCOC(=O)c1ccc(F)cc1)c1ccc(F)cc1	none
O=C(CSc1nnc(NC(=O)c2cccc(F)c2)s1)NCC1CCCO1 (stereo not drawn)	VIM-2 inh 17 | IMP-1 inh-2 inactive | VIM-2 FRET ctr 26 | TEM-1 counter inactive | VIM-2 confirm 2 15
